Measurements reported in paper PMC13170702 (Nuclear medicine and biology, 2025).

Experiment: organ radiation dose estimates, OLINDA 2.0, ICRP-103
Type: in vivo, human
Summary of the method: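 Whole-body PET-MR ran as nine scans to 214 min. Organ VOIs were drawn in AMIDE, giving decay-corrected %IA per VOI; remainder = whole body minus measured organs. TIACs came from the EXM exponential model (OLINDA 1.1). Per-participant organ doses were computed in OLINDA 2.0 with 73 kg adult male or 60 kg female models. Effective dose (mSv) = organ absorbed doses × ICRP-103 tissue weighting factors.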

COC(=O)[C@@H](N)CC(=O)Nc1ccc2c(c1)Cc1cc([18F])ccc1-2 [[^18F]RP-115, methyl N^4-(7-[^18F]fluoro-9H-fluoren-2-yl)asparaginate]
Estimated dose, Thyroid (Female n=4, mean±SD): 0.0239±0.0171 mGy/MBq | Estimated dose, Urinary bladder wall (Female n=4, mean±SD): 0.0516±0.0371 mGy/MBq | Estimated dose, Uterus (Female n=4, mean±SD): 0.0573±0.0514 mGy/MBq | Effective dose (whole body) (M1 (326 MBq)): 6.65 mSv | Estimated absorbed dose, Adrenals (M1 (326 MBq)): 13.5 mGy | Estimated absorbed dose, Brain (M1 (326 MBq)): 5.47 mGy | Estimated absorbed dose, Colon, left (M1 (326 MBq)): 5.63 mGy | Estimated absorbed dose, Colon, right (M1 (326 MBq)): 4.95 mGy | Estimated absorbed dose, Esophagus (M1 (326 MBq)): 5.18 mGy | Estimated absorbed dose, Eyes (M1 (326 MBq)): 2.26 mGy | Estimated absorbed dose, Gallbladder wall (M1 (326 MBq)): 10.3 mGy | Estimated absorbed dose, Heart wall (M1 (326 MBq)): 9.25 mGy | Estimated absorbed dose, Kidneys (M1 (326 MBq)): 70.7 mGy | Estimated absorbed dose, Liver (M1 (326 MBq)): 17.5 mGy | Estimated absorbed dose, Lungs (M1 (326 MBq)): 17.0 mGy | Estimated absorbed dose, Osteogenic cells (M1 (326 MBq)): 2.80 mGy | Estimated absorbed dose, Pancreas (M1 (326 MBq)): 5.93 mGy | Estimated absorbed dose, Prostate (M1 (326 MBq)): 3.21 mGy | Estimated absorbed dose, Rectum (M1 (326 MBq)): 3.35 mGy | Estimated absorbed dose, Red marrow (M1 (326 MBq)): 3.48 mGy | Estimated absorbed dose, Salivary glands (M1 (326 MBq)): 2.64 mGy | Estimated absorbed dose, Small intestine (M1 (326 MBq)): 17.2 mGy | Estimated absorbed dose, Spleen (M1 (326 MBq)): 24.9 mGy | Estimated absorbed dose, Stomach wall (M1 (326 MBq)): 5.27 mGy | Estimated absorbed dose, Testes (M1 (326 MBq)): 2.11 mGy | Estimated absorbed dose, Thymus (M1 (326 MBq)): 14.7 mGy | Estimated absorbed dose, Thyroid (M1 (326 MBq)): 4.36 mGy | Estimated absorbed dose, Urinary bladder wall (M1 (326 MBq)): 3.68 mGy | Effective dose (whole body) (M2 (289 MBq)): 4.65 mSv | Estimated absorbed dose, Adrenals (M2 (289 MBq)): 12.3 mGy | Estimated absorbed dose, Brain (M2 (289 MBq)): 2.94 mGy | Estimated absorbed dose, Colon, left (M2 (289 MBq)): 5.05 mGy | Estimated absorbed dose, Colon, right (M2 (289 MBq)): 4.10 mGy | Estimated absorbed dose, Esophagus (M2 (289 MBq)): 4.39 mGy | Estimated absorbed dose, Eyes (M2 (289 MBq)): 1.91 mGy | Estimated absorbed dose, Gallbladder wall (M2 (289 MBq)): 6.09 mGy | Estimated absorbed dose, Heart wall (M2 (289 MBq)): 33.5 mGy | Estimated absorbed dose, Kidneys (M2 (289 MBq)): 74.2 mGy | Estimated absorbed dose, Liver (M2 (289 MBq)): 10.1 mGy | Estimated absorbed dose, Lungs (M2 (289 MBq)): 2.65 mGy | Estimated absorbed dose, Osteogenic cells (M2 (289 MBq)): 2.33 mGy | Estimated absorbed dose, Pancreas (M2 (289 MBq)): 44.4 mGy | Estimated absorbed dose, Prostate (M2 (289 MBq)): 2.91 mGy | Estimated absorbed dose, Rectum (M2 (289 MBq)): 2.77 mGy | Estimated absorbed dose, Red marrow (M2 (289 MBq)): 2.76 mGy | Estimated absorbed dose, Salivary glands (M2 (289 MBq)): 2.20 mGy | Estimated absorbed dose, Small intestine (M2 (289 MBq)): 4.04 mGy | Estimated absorbed dose, Spleen (M2 (289 MBq)): 9.84 mGy | Estimated absorbed dose, Stomach wall (M2 (289 MBq)): 5.89 mGy | Estimated absorbed dose, Testes (M2 (289 MBq)): 2.02 mGy | Estimated absorbed dose, Thymus (M2 (289 MBq)): 5.86 mGy | Estimated absorbed dose, Thyroid (M2 (289 MBq)): 2.40 mGy | Estimated absorbed dose, Urinary bladder wall (M2 (289 MBq)): 4.70 mGy | Effective dose (whole body) (M3 (70.3 MBq)): 1.25 mSv | Estimated absorbed dose, Adrenals (M3 (70.3 MBq)): 2.34 mGy | Estimated absorbed dose, Brain (M3 (70.3 MBq)): 0.810 mGy | Estimated absorbed dose, Colon, left (M3 (70.3 MBq)): 0.970 mGy | Estimated absorbed dose, Colon, right (M3 (70.3 MBq)): 0.900 mGy | Estimated absorbed dose, Esophagus (M3 (70.3 MBq)): 1.00 mGy | Estimated absorbed dose, Eyes (M3 (70.3 MBq)): 0.450 mGy | Estimated absorbed dose, Gallbladder wall (M3 (70.3 MBq)): 1.53 mGy | Estimated absorbed dose, Heart wall (M3 (70.3 MBq)): 1.84 mGy | Estimated absorbed dose, Kidneys (M3 (70.3 MBq)): 12.4 mGy | Estimated absorbed dose, Liver (M3 (70.3 MBq)): 2.85 mGy | Estimated absorbed dose, Lungs (M3 (70.3 MBq)): 3.35 mGy | Estimated absorbed dose, Osteogenic cells (M3 (70.3 MBq)): 0.557 mGy | Estimated absorbed dose, Pancreas (M3 (70.3 MBq)): 1.15 mGy | Estimated absorbed dose, Prostate (M3 (70.3 MBq)): 0.724 mGy | Estimated absorbed dose, Rectum (M3 (70.3 MBq)): 0.702 mGy | Estimated absorbed dose, Red marrow (M3 (70.3 MBq)): 0.692 mGy | Estimated absorbed dose, Salivary glands (M3 (70.3 MBq)): 0.536 mGy | Estimated absorbed dose, Small intestine (M3 (70.3 MBq)): 1.93 mGy | Estimated absorbed dose, Spleen (M3 (70.3 MBq)): 2.65 mGy | Estimated absorbed dose, Stomach wall (M3 (70.3 MBq)): 0.984 mGy | Estimated absorbed dose, Testes (M3 (70.3 MBq)): 0.477 mGy | Estimated absorbed dose, Thymus (M3 (70.3 MBq)): 1.58 mGy | Estimated absorbed dose, Thyroid (M3 (70.3 MBq)): 0.830 mGy | Estimated absorbed dose, Urinary bladder wall (M3 (70.3 MBq)): 2.00 mGy | Effective dose (whole body) (M4 (153 MBq)): 2.62 mSv | Estimated absorbed dose, Adrenals (M4 (153 MBq)): 5.67 mGy | Estimated absorbed dose, Brain (M4 (153 MBq)): 2.17 mGy | Estimated absorbed dose, Colon, left (M4 (153 MBq)): 2.46 mGy | Estimated absorbed dose, Colon, right (M4 (153 MBq)): 2.15 mGy | Estimated absorbed dose, Esophagus (M4 (153 MBq)): 2.06 mGy | Estimated absorbed dose, Eyes (M4 (153 MBq)): 1.08 mGy | Estimated absorbed dose, Gallbladder wall (M4 (153 MBq)): 3.76 mGy | Estimated absorbed dose, Heart wall (M4 (153 MBq)): 3.73 mGy | Estimated absorbed dose, Kidneys (M4 (153 MBq)): 31.2 mGy | Estimated absorbed dose, Liver (M4 (153 MBq)): 5.85 mGy | Estimated absorbed dose, Lungs (M4 (153 MBq)): 5.53 mGy | Estimated absorbed dose, Osteogenic cells (M4 (153 MBq)): 1.28 mGy | Estimated absorbed dose, Pancreas (M4 (153 MBq)): 3.39 mGy | Estimated absorbed dose, Prostate (M4 (153 MBq)): 1.60 mGy | Estimated absorbed dose, Rectum (M4 (153 MBq)): 1.64 mGy | Estimated absorbed dose, Red marrow (M4 (153 MBq)): 1.54 mGy | Estimated absorbed dose, Salivary glands (M4 (153 MBq)): 1.26 mGy | Estimated absorbed dose, Small intestine (M4 (153 MBq)): 6.45 mGy | Estimated absorbed dose, Spleen (M4 (153 MBq)): 8.39 mGy | Estimated absorbed dose, Stomach wall (M4 (153 MBq)): 2.22 mGy | Estimated absorbed dose, Testes (M4 (153 MBq)): 1.09 mGy | Estimated absorbed dose, Thymus (M4 (153 MBq)): 5.87 mGy | Estimated absorbed dose, Thyroid (M4 (153 MBq)): 2.28 mGy | Estimated absorbed dose, Urinary bladder wall (M4 (153 MBq)): 2.61 mGy | Effective dose (whole body) (Male n=4, mean±SD): 0.0179±0.0018 mSv/MBq | Estimated dose, Adrenals (Male n=4, mean±SD): 0.0386±0.0043 mGy/MBq | Estimated dose, Brain (Male n=4, mean±SD): 0.0132±0.0029 mGy/MBq | Estimated dose, Esophagus (Male n=4, mean±SD): 0.0147±0.0011 mGy/MBq | Estimated dose, Eyes (Male n=4, mean±SD): 0.00678±0.00029 mGy/MBq | Estimated dose, Gallbladder wall (Male n=4, mean±SD): 0.0248±0.0048 mGy/MBq | Estimated dose, Heart wall (Male n=4, mean±SD): 0.0488±0.0449 mGy/MBq | Estimated dose, Kidneys (Male n=4, mean±SD): 0.214±0.034 mGy/MBq | Estimated dose, Left colon (Male n=4, mean±SD): 0.0162±0.0017 mGy/MBq | Estimated dose, Liver (Male n=4, mean±SD): 0.0419±0.0082 mGy/MBq | Estimated dose, Lungs (Male n=4, mean±SD): 0.0363±0.0193 mGy/MBq | Estimated dose, Osteogenic cells (Male n=4, mean±SD): 0.00825±0.00031 mGy/MBq | Estimated dose, Pancreas (Male n=4, mean±SD): 0.0527±0.0676 mGy/MBq | Estimated dose, Prostate (Male n=4, mean±SD): 0.0102±0.0003 mGy/MBq | Estimated dose, Rectum (Male n=4, mean±SD): 0.0101±0.0005 mGy/MBq | Estimated dose, Red marrow (Male n=4, mean±SD): 0.0101±0.0005 mGy/MBq | Estimated dose, Right colon (Male n=4, mean±SD): 0.0141±0.0010 mGy/MBq | Estimated dose, Salivary Glands (Male n=4, mean±SD): 0.00791±0.0003 mGy/MBq | Estimated dose, Small intestine (Male n=4, mean±SD): 0.0341±0.0169 mGy/MBq | Estimated dose, Spleen (Male n=4, mean±SD): 0.0508±0.0194 mGy/MBq | Estimated dose, Stomach wall (Male n=4, mean±SD): 0.0163±0.0029 mGy/MBq | Estimated dose, Testes (Male n=4, mean±SD): 0.00684±0.00028 mGy/MBq | Estimated dose, Thymus (Male n=4, mean±SD): 0.0316±0.0122 mGy/MBq | Estimated dose, Thyroid (Male n=4, mean±SD): 0.0121±0.0028 mGy/MBq | Estimated dose, Urinary bladder wall (Male n=4, mean±SD): 0.0183±0.0073 mGy/MBq
